High-throughput results: PubChem, Broad Institute
INS-1E ATP HTS: protection of INS-1E cells from cytokine death, primary screen, ATP luminescence, single point | protection from cytokine-induced ATP loss, % at 10 µM | AID 488910, 2010 | INS-1E cytokine-induced death, 48 h; normalised: neutral wells 0, positive control 100 | actives 0.1% (n = 20,000);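 active = mean replicate protection from cytokine-induced ATP loss at least 50% and at least 75% of replicates each reaching 50%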
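Material: INS-1E rat cells; Quantity: 8000 cells/well; Buffer or medium: phenol-red-free RPMI with 5% fetal bovine serum; Probe or stimulus: cytokine cocktail of IFN-γ, TNF-α and IL-1β; Compound dosing: single test concentration per compound, delivered by pin transfer; Incubation: 48 h co-treatment, 10 min post-lysis read; Signal: CellTiter-Glo luminescence.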
A1 apoptosis 2: A1 inhibitors via caspase activation, primary screen, cell-based, luminescence, HTS, two replicates | MEF A1-2A-BIM cells, caspase-Glo luminescence, 3 h; percent of clofoctol response, DMSO zero | caspase activation, % (concentration not given with the values) | 24,000 tested, under 10 active | AID 2465, 2010; in the data active = caspase activation above about 5.9%
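Evaluation: Caspase-3/7 activity from luminescence increase | Assay system: A1-2A-BIM mouse embryonic fibroblasts | Quantity: 2500 MEF cells/well | Medium: RPMI-1640 plus 10% FBS | Detection: Caspase-Glo 3/7 luminescence, 1 h at room temperature | Dosing: 50 nL compound per well, pinned | Timing: Cells settled overnight, compound exposure 3 h at 37 °C, 5% CO2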
T cruzi HTS: inhibitors of intracellular Trypanosoma cruzi, primary screen, cell-based, plate reader, single point, set 2 | intracellular Trypanosoma cruzi in host cells | activity score (inhibition), % at 5.01 µM | actives 4.9% (n = 22,000) | AID 651903, 2012; in the data active = activity score above about 55%;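 also: parasites and compound incubated about four days before reading; 0% = median of neutral control wells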
The depositor's hits bear a star. Only a selection was taken, and hits are over-represented in it overall.

`O=C1O[C@@H](c2ccccc2)[C@@H](c2ccccc2)N2[C@@H](c3ccc(O)cc3)[C@]3(C(=O)Nc4ccc(C#CCCO)cc43)[C@@H](C(=O)O)[C@H]12` gave A1 apoptosis 2 -1.
Screening Cc1ccccc1/C=N/NC(=O)c1cccc(C(=O)NO)c1 returned INS-1E ATP HTS -3, A1 apoptosis 2 -2 and T cruzi HTS -20.
Screening Cc1ccc(S(=O)(=O)Nc2ccc3c(c2)C(=O)N([C@H](C)CO)C[C@@H](C)[C@H](CN(C)Cc2ccc(C(=O)O)cc2)O3)cc1 returned INS-1E ATP HTS 5 and T cruzi HTS -25.
`C=CCOC(=O)C(=O)/C=C/C1CC1` gave A1 apoptosis 2 2.
COc1ccc(/C=N/NC(=O)CCCCC(=O)NO)cc1OC was read as INS-1E ATP HTS 7 and T cruzi HTS -22.
COc1ccc([Si](C)(C)[C@@H]2[C@@H](CCO)O[C@]3(C(=O)N(C)c4c(Br)cc(C)cc43)[C@H]2C)cc1 was read as A1 apoptosis 2 44*.
Screening C[C@@H]1CN([C@H](C)CO)C(=O)Cc2cc(NC(=O)Nc3ccc(C(F)(F)F)cc3)ccc2O[C@H]1CN(C)Cc1ccc(C(F)(F)F)cc1 returned INS-1E ATP HTS -1, A1 apoptosis 2 0 and T cruzi HTS 81*.
For Cc1ccc(S(=O)(=O)N(C)C[C@@H]2Oc3c(NC(=O)Nc4ccc(C(F)(F)F)cc4)cccc3C(=O)N([C@H](C)CO)C[C@@H]2C)cc1 the results were INS-1E ATP HTS -69, A1 apoptosis 2 -1 and T cruzi HTS 85*.
For O=C(N/N=C/c1ccccc1[N+](=O)[O-])c1ccccn1 the results were INS-1E ATP HTS 6 and T cruzi HTS -24.
`Cc1ccc(S(=O)(=O)Nc2cccc3c2O[C@@H](CN(C)Cc2ccc(C(=O)Nc4ccccc4N)cc2)[C@H](C)CN([C@@H](C)CO)C3=O)cc1` gave INS-1E ATP HTS -6 and T cruzi HTS 55*.
Screening C[C@@H]1CCCCO[C@@H](CN(C)Cc2ccc(C(F)(F)F)cc2)[C@@H](C)CN([C@H](C)CO)C(=O)c2cc(NS(=O)(=O)c3ccc(Cl)cc3)ccc2O1 returned INS-1E ATP HTS -24 and T cruzi HTS 63*.
`C[C@H]1CN([C@@H](C)CO)C(=O)Cc2cc(NS(=O)(=O)c3ccccc3)ccc2O[C@H]1CN(C)Cc1ccc(C(F)(F)F)cc1` gave INS-1E ATP HTS -1 and T cruzi HTS 48.
C[C@@H]1CN([C@H](C)CO)C(=O)c2cccc(NS(=O)(=O)c3ccc(F)cc3)c2O[C@@H]1CN(C)S(=O)(=O)c1ccc(F)cc1 was read as INS-1E ATP HTS 2, A1 apoptosis 2 -1 and T cruzi HTS 16.
`C[C@@H]1CN([C@@H](C)CO)C(=O)Cc2cc(NS(=O)(=O)c3ccc(Cl)cc3)ccc2O[C@@H]1CN(C)Cc1ccc(Cl)c(Cl)c1` gave INS-1E ATP HTS -17, A1 apoptosis 2 0 and T cruzi HTS 61*.
Screening C[C@H]1CN([C@@H](C)CO)C(=O)c2cccc(NC(=O)c3ccc(-c4nccs4)cc3)c2O[C@@H]1CN(C)Cc1ccc(C(=O)Nc2ccccc2N)cc1 returned INS-1E ATP HTS 25 and T cruzi HTS 75*.
C[C@H](CO)N1C[C@H](C)[C@H](CN(C)Cc2cccc(C(F)(F)F)c2)Oc2ncc(-c3cccc(C(F)(F)F)c3)cc2C1=O was read as A1 apoptosis 2 0 and T cruzi HTS 89*.
`C[C@H](CO)N1C[C@H](C)[C@H](CN(C)S(=O)(=O)c2ccc(Cl)cc2)Oc2ccc(NS(=O)(=O)c3ccc(F)cc3)cc2CC1=O` gave INS-1E ATP HTS -6 and T cruzi HTS 22.
For COc1ccc(NC(=O)Nc2cccc3c2O[C@@H](CN(C)Cc2ccc(Oc4ccccc4)cc2)[C@@H](C)CN([C@@H](C)CO)C3=O)cc1 the results were INS-1E ATP HTS -39, A1 apoptosis 2 -1 and T cruzi HTS 36.
Screening Cc1ccc(S(=O)(=O)Nc2ccc3c(c2)C(=O)N([C@H](C)CO)C[C@H](C)[C@H](CN(C)C(=O)Nc2ccc(C(F)(F)F)cc2)OCCCC[C@@H](C)O3)cc1 returned INS-1E ATP HTS -9, A1 apoptosis 2 -1 and T cruzi HTS 63*.
C[C@H]1CN([C@@H](C)CO)C(=O)Cc2cc(NC(=O)Nc3cccc4ccccc34)ccc2O[C@H]1CN(C)Cc1ccc(C(F)(F)F)cc1 was read as INS-1E ATP HTS -81 and T cruzi HTS 73*.
`Cc1cccc(CN(C)C[C@@H]2Oc3ncc(-c4cccc(F)c4)cc3C(=O)N([C@H](C)CO)C[C@@H]2C)c1` gave A1 apoptosis 2 2 and T cruzi HTS 40.
COc1ccc(CN(C)C[C@@H]2Oc3ccc(NS(=O)(=O)c4ccc(Cl)cc4)cc3CC(=O)N([C@H](C)CO)C[C@@H]2C)cc1 was read as INS-1E ATP HTS -1, A1 apoptosis 2 0 and T cruzi HTS 27.
For C[C@H](CO)N1C[C@H](C)[C@H](CN(C)Cc2ccc(C(=O)O)cc2)Oc2c(NC(=O)c3cnccn3)cccc2C1=O the results were INS-1E ATP HTS 3, A1 apoptosis 2 0 and T cruzi HTS -5.
For C[C@H](CO)N1C[C@H](C)[C@H](CN(C)Cc2ccc(C(=O)Nc3ccccc3N)cc2)Oc2c(NC(=O)C3CC3)cccc2C1=O the results were INS-1E ATP HTS -9 and T cruzi HTS 37.
For C[C@H](CO)N1C[C@H](C)[C@H](CN(C)Cc2ccc(C(=O)Nc3ccccc3N)cc2)Oc2ccc(NS(=O)(=O)c3ccc(F)cc3)cc2CC1=O the results were INS-1E ATP HTS inconclusive and T cruzi HTS 64*.
`O=C(N/N=C/c1ccc2ccccc2c1)c1ccccc1O` gave INS-1E ATP HTS -30, A1 apoptosis 2 -2 and T cruzi HTS -25.
`C[C@@H]1CN([C@H](C)CO)C(=O)c2cccc(NC(=O)Nc3ccc(F)cc3)c2O[C@@H]1CN(C)Cc1ccc(-c2ccccc2)cc1` gave INS-1E ATP HTS -47 and T cruzi HTS 68*.
Cc1[nH]cnc1/C=N/NC(=O)c1ccccc1O was read as INS-1E ATP HTS -5, A1 apoptosis 2 -4 and T cruzi HTS -5.
Screening C[C@H](CO)N1C[C@H](C)[C@H](CN(C)C)Oc2ncc(C#CCN(C)C)cc2C1=O returned T cruzi HTS -15.
COC(=O)CCCCCCC(=O)N/N=C/C[C@H](O)[C@H](O)[C@@H](C)O was read as INS-1E ATP HTS 12 and T cruzi HTS -14.
`OCc1ccc(-c2ccncc2)cc1` gave A1 apoptosis 2 1.
Screening COc1ccc(NC(=O)CN=[N+]=[N-])cc1OC returned A1 apoptosis 2 1.
`O=C(O)CCCCCCC(=O)N/N=C/c1ccc2ccccc2n1` gave INS-1E ATP HTS -5, A1 apoptosis 2 1 and T cruzi HTS 2.
